How the values were obtained:
sarkosyl-insoluble Tau [1] = assay: Sarkosyl fractionation of primary neurons, Tau immunoblot; type: cell-based, mouse; details: 12 hours; for Tau aggregation (sarkosyl-insoluble Tau) in primary neurons: Epoxomicin, MG132, iBEp 1 μM, Leupeptin 20 μM every two hours; for sarkosyl-insoluble Tau in primary WT mouse neurons: iBEp 1 μM, IgG-Epox […]
primary mouse neurons = assay: Intracellular metabolite extraction from treated neurons; type: in vitro ADME; details: DIV14 cortical neurons, extracted intracellular metabolites, 1 pg limit of detection
[2] = system: Tau phosphorylation at S202/T205; assay: Immunohistochemistry; type: in vivo, mouse; details: stereotactic injection, 72 hours, versus contralateral control
[3] = system: Tau phosphorylation at S202/T205; assay: Immunocytochemistry for phosphorylated Tau in primary neurons; type: cell-based, mouse; details: primary hTau-KI hippocampal neurons, 12 hours
sarkosyl-insoluble Tau [4] = assay: Sarkosyl fractionation of hippocampi after stereotactic injection; type: in vivo, mouse
[5] = system: β-sheet containing aggregates; assay: Thioflavin S staining after stereotactic hippocampal injection; type: in vivo, mouse; details: hTau-KI mice, 72 hours, relative to contralateral controls
[6] = system: intracellular ubiquitin conjugates and p62; assay: Immunoblots of ubiquitin conjugates and p62 in primary neurons; type: cell-based, mouse; details: primary WT neurons, immunoblot
[7] = biological target: catalytic proteasome subunits (Mus musculus, UniProt O55234+P70195+Q60692); type: binding; details: for targets bound (streptavidin enrichment / biotin pull-down, LC/MS): primary mouse neurons and mouse brain, Table S1
[8] = In vivo hippocampal injection dose-ranging; design: species or system mouse
Tau phosphorylation = assay: Quantitative phosphoproteomics of treated primary neurons; type: cell-based; details: primary mouse neurons; sites correspond to human S202, T205, T217, S404
[9] = system: ubiquitin-proteasome reporter GFPu in primary hippocampal neurons; assay: GFPu degradation assay; type: cell-based, mouse; details: DIV14 primary neurons, 1 μM, 12-hour incubation
How it was run: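 Primary hippocampal neurons on coverslips co-transfected at DIV7 or DIV8 with Ub-G76V-GFP (0.5 μg/coverslip) and mCherry (0.1 μg/coverslip) using lipofectamine 2000, 4 h at 37 °C. At DIV14, 1 μM test compound for 12 h, then fixed and processed for immunocytochemistry. GFP+ cells counted per 100 cells; n=6 regions imaged per replicate, N=3 biological replicates.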

[10] = system: Tau paired helical filaments; assay: Electron microscopy of sarkosyl-insoluble fractions of injected hippocampi; type: in vivo, mouse; details: hTau-KI mice, 72 hours after injection
Proteasome subunit β5 = Proteasome subunit β5 (Homo sapiens, UniProt P28074); assay: Proteasome subunit β5 activity assay; type: biochemical
[11] = system: surface Lrp1, GluR1 and neuroproteasomes; assay: Surface biotinylation of primary neurons treated with RAP; type: cell-based; details: primary mouse neurons
How it was run: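 Neurons were washed in cold PBSCM pH 8.0 and labelled with 0.5 mg/mL Sulfo-NHS-LC-Biotin in PBSCM, 4°C for 10 min. Labelling quenched with 50 mM glycine, two 10-min incubations at 4°C.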

[12] = system: neuroproteasome activity and sarkosyl-insoluble Tau; type: cell-based, mouse; details: primary WT neurons treated with RAP and a dose curve of iBEp

Molecule: CC[C@H](C)[C@H](NC(=O)[C@H]([C@@H](C)CC)N(C)C(C)=O)C(=O)N[C@H](C(=O)N[C@@H](CC(C)C)C(=O)[C@@]1(C)CO1)[C@@H](C)O [Epoxomicin, reference compound]
- Tau aggregation (sarkosyl-insoluble Tau) in primary neurons (sarkosyl-insoluble Tau [1]): does not
- permeability into primary mouse neurons by LC/MS-based metabolite profiling (primary mouse neurons): peak in Epox treated cells corresponds to Epoxomicin
- Tau phosphorylation at S202/T205 (AT8) in hippocampi of hTau-KI mice [2]: No Tau S202/T205 phosphorylation was detectable
- Tau phosphorylation at S202/T205 in primary neurons [3]: No Tau S202/T205 phosphorylation was detectable

Molecule: Biotin-PEG24-Epoxomicin [iBEp]
- sarkosyl-insoluble Tau in hippocampi from hTau-KI mice (sarkosyl-insoluble Tau [4]; 2 μL of 6.4 μM into CA1, 72 hours, contralateral IIT-PEG24-Biotin, N=6): significant increase
- sarkosyl-insoluble Tau signal in hippocampi from Tau-KO mice (sarkosyl-insoluble Tau [4]; stereotactic injection, contralateral DMSO, N=3): no detectable signal
- ThioS staining in CA1 region of hippocampi [5]: strong increase
- Tau aggregation (sarkosyl-insoluble Tau) in primary neurons (sarkosyl-insoluble Tau [1]): induces Tau aggregation
- sarkosyl-insoluble Tau in primary WT mouse neurons (sarkosyl-insoluble Tau [1]; immunoblot): significant increase
- increase of total intracellular ubiquitin conjugates or p62 levels [6]: lack of both markers
- targets bound (streptavidin enrichment / biotin pull-down, LC/MS) [7]: selectively targets catalytic proteasome subunits
- bands differentially labeled versus DMSO (streptavidin blot) ([7]; primary neurons treated 12 hours): only three bands differentially labeled
- adverse physiological effects at selected concentration ([8]; 6.4 μM): without causing observable adverse physiological effects
- inhibition of membrane-fraction proteasomes in vivo ([8]; 6.4 μM): detectable inhibition of membrane-fraction proteasomes
- concentration inducing seizure activity ([8]; 2 μL, mice): exceeding 12 μM
- Tau phosphorylation sites with time-dependent increase, of identified sites (Tau phosphorylation): 4 of 26
- Tau phosphorylation at S202/T205 (AT8) in hippocampi of hTau-KI mice [2]: significantly elevated
- Tau phosphorylation at S202/T205 in primary neurons [3]: significantly elevated
- accumulation of the ubiquitin-proteasome reporter GFPu [9]: did not cause accumulation
- filaments in sarkosyl-insoluble fractions by negative stain EM [10]: Twisted filaments which resembled paired helical filaments (PHFs) were readily apparent

Molecule: Biotin-PEG24-IleIleThr
- sarkosyl-insoluble Tau in primary WT mouse neurons (sarkosyl-insoluble Tau [1]; immunoblot): No such signal

Molecule: Sulfo-MG132 [SulfoMG]
- activity as proteasome inhibitor (Proteasome subunit β5; dose curve, Suc-LLVY-AMC (Extended Data Fig. 3g)): active
- potency relative to MG132 (Proteasome subunit β5; proteasome, calpain and cathepsin L activity assays (Extended Data Fig. 3g,h)): less potent than MG132
- sarkosyl-insoluble hTau in primary hTau-KI neurons (sarkosyl-insoluble Tau [1]; 1 μM, immunoblot): induces similar partitioning of hTau into the sarkosyl-insoluble fraction as iBEp
- Tau aggregation (sarkosyl-insoluble Tau) in primary neurons (sarkosyl-insoluble Tau [1]): induces Tau aggregation
- targets bound (streptavidin enrichment / biotin pull-down, LC/MS) [7]: the catalytic proteasome subunits as well as some off-targets of MG132

B1: RAP: pan-ApoE receptor antagonist, Receptor-associated protein (protein, UniProt P30533 35-357, looked up)
Alpha-2-macroglobulin …: YSREKNQPKPSPKRESGEEFRMEKLNQLWEKAQRLHLPPVRLAELHADLKIQERDELAWKKLKLDGLDEDGEKEARLIRNLNVILAKYGLDGKKDARQVTSNSLSGTQEDGLDDPRLEKLWHKAKTSGKFSGEELDKLWREFLHHKEKVHEYNVLLETLSRTEEIHENVISPSDLSDIKGSVLHSRHTELKEKLRSINQGLDRLRRVSHQGYSTEAEFEEPRVIDLWDLAQSANLTDKELEAFREELKHFEAKIEKHNHYQKQLEIAHEKLRHAESVGDGERVSRSREKHALLEGRTKELGYTVKKHLQDLSGRISRARHNEL
- surface GluR1 [11]: without modifying
- surface abundance of neuroproteasomes [11]: reduced
- surface localization of Lrp1 [11]: rapidly decreased
- susceptibility of neurons to Tau aggregation [12]: renders neurons more susceptible to Tau aggregation
